The results in this text go back to ChEMBL document CHEMBL1122858, “N-(1,3,4,6,7,12b-hexahydro-2H-benzo[b]furo[2,3-a]quinolizin -2-yl)-N- methyl-2-hydroxyethane-sulfonamide: a potent and selective alpha 2-adrenoceptor antagonist” (J Med Chem, 1985).

The target of experiment [1] is T1, Alpha-2A adrenergic receptor (Bos taurus, UniProt Q28838).
T1 sequence (Q28838 whole entry): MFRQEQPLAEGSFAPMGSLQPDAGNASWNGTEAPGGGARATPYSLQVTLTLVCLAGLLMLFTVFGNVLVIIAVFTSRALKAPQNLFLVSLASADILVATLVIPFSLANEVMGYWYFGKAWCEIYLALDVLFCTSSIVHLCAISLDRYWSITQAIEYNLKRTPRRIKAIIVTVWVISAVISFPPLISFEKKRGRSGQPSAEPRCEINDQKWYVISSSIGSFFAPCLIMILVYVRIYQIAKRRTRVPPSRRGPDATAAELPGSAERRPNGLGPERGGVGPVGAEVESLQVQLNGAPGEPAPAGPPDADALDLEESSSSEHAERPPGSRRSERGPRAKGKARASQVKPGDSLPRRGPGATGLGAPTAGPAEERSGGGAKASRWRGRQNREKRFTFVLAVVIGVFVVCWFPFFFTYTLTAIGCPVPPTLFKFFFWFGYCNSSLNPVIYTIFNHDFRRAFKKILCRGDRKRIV
In words: Evaluated for its ability to displace [3H]clonidine from alpha-2 adrenergic receptor of calf cerebral cortex. Type of experiment: tissue-based.

The subject of experiment [2] is Rattus norvegicus. The experiment can be described thus: Tested for reversal of clonidine-induced mydriasis in the rat administered intravenously. To be noted: iv. In kind it is functional. The gist of the method:
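In rats, clonidine-induced mydriasis from activation of central postsynaptic α2-adrenoceptors is established first. Test agents are then scored for reversing it, as a read-out of blood-brain barrier penetration and central α2 antagonism.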

Experiment [3] deals with T2, Alpha-1A adrenergic receptor (Bos taurus, UniProt P18130).
T2 sequence (P18130 whole entry): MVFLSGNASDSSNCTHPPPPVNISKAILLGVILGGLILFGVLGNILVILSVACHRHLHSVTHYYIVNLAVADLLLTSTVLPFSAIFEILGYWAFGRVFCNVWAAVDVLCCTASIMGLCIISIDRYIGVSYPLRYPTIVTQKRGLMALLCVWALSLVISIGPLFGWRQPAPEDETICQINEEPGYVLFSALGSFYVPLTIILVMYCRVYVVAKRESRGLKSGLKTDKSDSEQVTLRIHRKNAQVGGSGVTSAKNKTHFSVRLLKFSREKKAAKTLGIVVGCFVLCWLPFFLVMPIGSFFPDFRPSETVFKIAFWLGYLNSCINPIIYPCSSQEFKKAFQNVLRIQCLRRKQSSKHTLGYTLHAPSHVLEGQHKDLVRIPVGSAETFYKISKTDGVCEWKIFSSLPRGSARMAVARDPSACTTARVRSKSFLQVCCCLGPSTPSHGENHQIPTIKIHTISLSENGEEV
The experiment can be described thus: Evaluated for its ability to displace [3H]prazosin from alpha-1-Adrenoceptor of calf cerebral cortex. Type of experiment: tissue-based.

For experiment [4], the species on record is Rattus norvegicus. The experiment can be described thus: Tested for antagonism of methoxamine in the field-stimulated rat vas deferens. In kind it is functional. To be noted: read-out: pA2 (converted). The gist of the method: (§1)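 Isolated, field-stimulated rat vas deferens. Clonidine probes presynaptic α2-adrenoceptors and methoxamine probes postsynaptic α1-adrenoceptors. pA2 and slope come from Schild plots using at least three antagonist concentrations and four tissues per concentration. Values are means ± SD.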

The species entered for experiment [5] is Rattus norvegicus. The experiment can be described thus: Tested for antagonism of clonidine in the field-stimulated rat vas deferens. To be noted: read-out: pA2 (converted). In kind it is functional. The gist of the method: as §1
The target in experiment [6] is T3, Adrenergic receptor alpha-2 (Rattus norvegicus, UniProt P22086+P19328+P22909).
T3 sequence (P22086 whole entry): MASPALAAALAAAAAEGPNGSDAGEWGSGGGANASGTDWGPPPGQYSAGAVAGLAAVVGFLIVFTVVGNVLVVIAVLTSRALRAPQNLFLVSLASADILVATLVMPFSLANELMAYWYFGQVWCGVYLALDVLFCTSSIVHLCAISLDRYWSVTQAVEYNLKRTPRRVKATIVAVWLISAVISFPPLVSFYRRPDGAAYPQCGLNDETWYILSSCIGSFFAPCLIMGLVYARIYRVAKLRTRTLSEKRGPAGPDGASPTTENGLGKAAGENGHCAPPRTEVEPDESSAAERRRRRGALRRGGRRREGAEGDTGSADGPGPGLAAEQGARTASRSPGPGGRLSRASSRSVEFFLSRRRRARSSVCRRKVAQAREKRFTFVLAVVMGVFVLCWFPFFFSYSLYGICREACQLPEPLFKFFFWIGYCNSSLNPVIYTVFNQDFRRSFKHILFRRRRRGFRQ
T3 sequence (P19328 whole entry): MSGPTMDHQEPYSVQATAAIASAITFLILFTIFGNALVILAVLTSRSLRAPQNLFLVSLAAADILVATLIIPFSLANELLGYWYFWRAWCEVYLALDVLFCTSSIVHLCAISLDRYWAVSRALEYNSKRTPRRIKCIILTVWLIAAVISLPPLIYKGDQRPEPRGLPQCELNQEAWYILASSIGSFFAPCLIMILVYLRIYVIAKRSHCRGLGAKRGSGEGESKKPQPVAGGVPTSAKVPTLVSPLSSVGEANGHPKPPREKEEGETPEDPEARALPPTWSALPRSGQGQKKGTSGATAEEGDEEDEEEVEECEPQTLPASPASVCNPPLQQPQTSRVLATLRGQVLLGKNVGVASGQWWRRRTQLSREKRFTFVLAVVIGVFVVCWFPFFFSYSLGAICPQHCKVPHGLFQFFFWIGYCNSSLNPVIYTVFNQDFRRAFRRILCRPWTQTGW
T3 sequence (P22909 whole entry): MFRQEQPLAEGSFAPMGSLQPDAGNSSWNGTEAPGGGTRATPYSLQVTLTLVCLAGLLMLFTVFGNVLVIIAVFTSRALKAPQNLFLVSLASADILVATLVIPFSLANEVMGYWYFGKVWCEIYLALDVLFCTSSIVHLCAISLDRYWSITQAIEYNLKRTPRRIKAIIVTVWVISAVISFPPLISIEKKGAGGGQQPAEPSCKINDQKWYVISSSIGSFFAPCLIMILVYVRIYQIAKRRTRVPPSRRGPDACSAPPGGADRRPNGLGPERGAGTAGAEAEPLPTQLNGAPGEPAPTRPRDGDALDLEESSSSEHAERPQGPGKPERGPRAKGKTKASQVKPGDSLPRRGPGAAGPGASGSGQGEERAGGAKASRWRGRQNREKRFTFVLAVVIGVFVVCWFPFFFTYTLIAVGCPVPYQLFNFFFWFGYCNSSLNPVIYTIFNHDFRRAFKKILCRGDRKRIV
In words: Evaluated for its ability to displace [3H]rauwolscine from alpha-2 adrenergic receptor of rat cerebral cortex. Type of experiment: tissue-based.

As a reminder, the Ki is a measure of affinity in units of concentration, obtained from inhibition or displacement. A high value points to lower affinity. As a reminder, the ED50 is the midpoint of the dose-response relation. On to `CN(C1CCN2CCc3c(oc4ccccc34)C2C1)S(=O)(=O)CCO` (stereo unspecified), for which the Ki in experiment [1] was determined as 1.36 nM; in experiment [3], 210 nM; in experiment [6], 1.6 nM. Further, the median effective dose (ED50) in the experiment with Rattus norvegicus [2] turned out to be 0.0435 mg/kg. Further, the Kb was 102 nM in the experiment listed under Rattus norvegicus [4] and 1.7 nM in the experiment listed under Rattus norvegicus [5].

With `COC(=O)[C@@H]1[C@H]2C[C@H]3c4[nH]c5ccccc5c4CCN3C[C@@H]2CC[C@@H]1O` [YOHIMBINE], in the experiment on Rattus norvegicus [2], the ED50 is 1.04 mg/kg. The Kb is 302 nM in the experiment listed under Rattus norvegicus [4] and 22.4 nM in the experiment listed under Rattus norvegicus [5].

With `CN([C@@H]1CCN2CCc3c(oc4ccccc34)[C@@H]2C1)S(=O)(=O)CCO`, the results for the Ki in experiment [1], in experiment [3] and in experiment [6] were 0.77 nM, 110 nM and 1.1 nM, respectively. For the same compound, the ED50 with Rattus norvegicus [2] amounted to 0.0346 mg/kg. Besides, the results for the Kb in the experiment listed under Rattus norvegicus [4] and in the experiment listed under Rattus norvegicus [5] were 34.7 nM and 0.794 nM, respectively.

Take `CN([C@H]1CCN2CCc3c(oc4ccccc34)[C@H]2C1)S(=O)(=O)CCO`: the Ki in experiment [1] is 100 nM; in experiment [3] it was 8000 nM; in experiment [6], 190 nM. In addition, in the experiment on Rattus norvegicus [2], the median effective dose (ED50) was determined as 5.41 mg/kg. Further, the Kb in the experiment filed under Rattus norvegicus [4] is 2510 nM; in the experiment filed under Rattus norvegicus [5] it was 39.8 nM.
